≈ marks a conversion by molar mass, not a printed value.
Tests used:
HeLa = assay: Cytotoxicity against human HeLa cells at 200 ug/ml after 24 hrs by MTT assay; format: cell-based
In short: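 HeLa cells seeded at 5.0 × 10⁴ per well in DMEM with 10% FCS, 24 h at 37 °C in 5% CO₂; medium replaced with fresh medium containing test dilutions, 10% DMSO vehicle in control wells. After a further 24 h, MTT added; formazan dissolved in DMSO, OD read at 540 nm. Mean ± SE of 3 estimations.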

Candida parapsilosis = assay: Antifungal activity against Candida parapsilosis after 48 hrs by broth microdilution technique; format: functional; conditions: Lodderomyces parapsilosis
In short: (§1)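 Broth microdilution MIC per NCCLS guidelines in RPMI 1640 buffered with MOPS; starting inoculum of test culture 1–5 × 10³ CFU/mL.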

Sporothrix schenckii = assay: Antifungal activity against Sporothrix schenckii after 48 hrs by broth microdilution technique; format: functional; in short: as §1
Aspergillus fumigatus = assay: Antifungal activity against Aspergillus fumigatus after 48 hrs by broth microdilution technique; format: functional; in short: as §1
[1] = system: Trichophyton mentagrophytes; assay: Antifungal activity against Trichophyton mentagrophytes after 48 hrs by broth microdilution technique; format: functional; in short: as §1
Trichomonas vaginalis = assay: Antitrichomonal activity against Trichomonas vaginalis after 48 hrs by trypan blue exclusion assay; format: functional
In short: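 Trophozoites in TYM medium; stock solutions serially diluted in TYM to concentrations up to 0.1 mg/mL, DMSO/TYM as vehicle control. Parasites added, incubated anaerobically at 37 °C, viability checked by trypan blue exclusion under microscope (200×) from 3 to 48 h. MIC = lowest concentration with all cells dead at 48 h. Metronidazole reference; run three times.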

Spermatozoa = assay: Sperimcidal activity against human spermatozoa assessed as sperm motility at 1 % drug solution%; format: functional
In short: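 Drop of sperm–compound mixture placed on slide under cover glass, examined by phase contrast microscopy in five fields; percentage of motile spermatozoa scored visually within 30–40 s. N-9 as reference control; some compounds tested as D-(-)-tartrate salts.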

Candida albicans = assay: Antifungal activity against Candida albicans after 48 hrs by broth microdilution technique; format: functional; in short: as §1
Cryptococcus neoformans = assay: Antifungal activity against Cryptococcus neoformans after 48 hrs by broth microdilution technique; format: functional; in short: as §1

Row | SMILES | Activity (HeLa) | MIC (Candida parapsilosis) [µg/mL] | MIC (Sporothrix schenckii) [µg/mL] | MIC (Aspergillus fumigatus) [µg/mL] | MIC [1] [µg/mL] | MIC (Trichomonas vaginalis) [µM] | Activity (Spermatozoa) [%] | MIC (Candida albicans) [µg/mL] | MIC (Cryptococcus neoformans) [µg/mL]
1 | Cc1ncc([N+](=O)[O-])n1CCn1ccnc1 | Non-toxic | > 50 | 50 (≈ 226 µM) | > 50 | > 50 | 14.1 (≈ 3.13 µg/mL) | 92.36 | 25 (≈ 113 µM) | > 50
2 | Cc1ncc([N+](=O)[O-])n1CCOC(=O)CCn1ccnc1[N+](=O)[O-] | Non-toxic | > 50 | > 50 | > 50 | 50 (≈ 148 µM) | 9.25 (≈ 3.13 µg/mL) | 100 | > 50 | > 50
3 | C=CC(=O)OCCn1c([N+](=O)[O-])cnc1C | Non-toxic | > 50 | 50 (≈ 222 µM) | > 50 | 50 (≈ 222 µM) | 42.2 (≈ 9.51 µg/mL) | 70.59 | > 50 | 50 (≈ 222 µM)
4 | CS(=O)(=O)[O-].Cc1ncc([N+](=O)[O-])n1CC[n+]1ccccc1 | Non-toxic | > 50 | > 50 | > 50 | > 50 | 9.53 | 85.09 | > 50 | > 50
5 | CCCCCCCCCc1ccc(OCCOCCOCCOCCOCCOCCOCCOCCOCCO)cc1 [NONOXYNOL 9] |  | 50 (≈ 81.1 µM) |  |  |  | 60.8 (≈ 37.5 µg/mL) | 0 | > 50 | 
6 | Cc1ncc([N+](=O)[O-])n1CCOC(=O)CCl |  | > 50 | > 50 | > 50 | 25 (≈ 101 µM) | 10.1 (≈ 2.5 µg/mL) | 98.37 | > 50 | > 50
7 | Cc1ncc([N+](=O)[O-])n1CCOC(=O)CCn1nnc2ccccc21 | Non-toxic | > 50 | > 50 | > 50 | 50 (≈ 145 µM) | 27.6 (≈ 9.51 µg/mL) | 95.734 | > 50 | > 50
8 | Cc1ncc([N+](=O)[O-])n1CCOC(=O)CCn1c([N+](=O)[O-])cnc1C | Non-toxic | > 50 | > 50 | > 50 | 50 (≈ 142 µM) | 20.6 (≈ 7.26 µg/mL) | 88.24 | > 50 | > 50
9 | Cc1ncc([N+](=O)[O-])n1CCCl |  | > 50 | 50 (≈ 264 µM) | > 50 | > 50 | 6.6 (≈ 1.25 µg/mL) | 58.82 | > 50 | 50 (≈ 264 µM)
10 | Cc1ncc([N+](=O)[O-])n1CCSC(=S)N1CCN(c2ccc([N+](=O)[O-])cc2)CC1 | Non-toxic | > 50 | > 50 | > 50 | > 50 | 2.87 (≈ 1.25 µg/mL) | 41.18 | > 50 | > 50
11 | Cc1ncc([N+](=O)[O-])n1CCOC(=O)CCn1cncn1 | Non-toxic | > 50 | > 50 | > 50 | 50 (≈ 170 µM) | 21.3 (≈ 6.26 µg/mL) | 100 | > 50 | > 50
12 | CC(=O)OCCn1c([N+](=O)[O-])cnc1C |  | > 50 | > 50 | > 50 | > 50 | 23.5 (≈ 5 µg/mL) | 82.35 | > 50 | > 50
13 | CCN(CC)C(=S)SCCn1c([N+](=O)[O-])cnc1C | Non-toxic | > 50 | 25 (≈ 82.7 µM) | > 50 | 25 (≈ 82.7 µM) | 1.03 (≈ 0.311 µg/mL) | 100 | 50 (≈ 165 µM) | 50 (≈ 165 µM)
14 | Cc1ncc([N+](=O)[O-])n1CCSC(=S)N1CCCCC1 | Non-toxic | > 50 | 25 (≈ 79.5 µM) | > 50 | 50 (≈ 159 µM) | 1 (≈ 0.314 µg/mL) | 70.59 | > 50 | > 50
15 | Cc1ncc([N+](=O)[O-])n1CCOC(=O)CCN1CCN(c2ccc(F)cc2)CC1 | Non-toxic | > 50 | > 50 | > 50 | 50 (≈ 123 µM) | 1.54 (≈ 0.624 µg/mL) | 88.24 | > 50 | > 50
16 | Cc1ncc([N+](=O)[O-])n1CCSC(=S)N1CCN(c2ncccn2)CC1 | Non-toxic | > 50 | > 50 | > 50 | 50 (≈ 127 µM) | 25.4 (≈ 10 µg/mL) | 94.12 | > 50 | > 50
17 | Cc1ncc([N+](=O)[O-])n1CCSC(=S)N1CCOCC1 | Non-toxic | > 50 | 50 (≈ 158 µM) | > 50 | 50 (≈ 158 µM) | 1.98 (≈ 0.626 µg/mL) | 70.59 | > 50 | > 50
18 | Cc1ncc([N+](=O)[O-])n1CCOC(=S)[S-].[Na+] [METRONIDAZOLE XANTHATE] | Non-toxic | > 50 | > 50 | > 50 | > 50 | 112 | 90.24 | > 50 | > 50
19 | Cc1ncc([N+](=O)[O-])n1CCOC(=O)CCn1ccnc1 | Non-toxic | > 50 | > 50 | > 50 | 50 (≈ 170 µM) | 10.7 (≈ 3.13 µg/mL) | 100 | > 50 | > 50
20 | Cc1ncc([N+](=O)[O-])n1CCOC(=O)CCN1CCN(c2ccc([N+](=O)[O-])cc2)CC1 | Non-toxic | > 50 | > 50 | > 50 | 50 (≈ 116 µM) | 1.45 (≈ 0.627 µg/mL) | 82.35 | > 50 | > 50
21 | Cc1ncc([N+](=O)[O-])n1CCOS(C)(=O)=O |  | > 50 | 50 (≈ 201 µM) | > 50 | > 50 | 5.02 (≈ 1.25 µg/mL) | 94.12 | > 50 | > 50
22 | Cc1ncc([N+](=O)[O-])n1CCO [METRONIDAZOLE] | Non-toxic |  |  |  |  | 11.7 (≈ 2 µg/mL) | 100 |  | 
23 | OC(Cn1cncn1)(Cn1cncn1)c1ccc(F)cc1F [FLUCONAZOLE] | Non-toxic | 1 (≈ 3.27 µM) | 2 (≈ 6.53 µM) | 2 (≈ 6.53 µM) | 1 (≈ 3.27 µM) |  |  | 0.5 (≈ 1.63 µM) | 1 (≈ 3.27 µM)
